Measured values published in ChEMBL document CHEMBL1139283, “Synthesis and biological activity of 1,4-dihydrobenzothiopyrano[4,3-c]pyrazole derivatives, novel pro-apoptotic mitochondrial targeted agents” (Bioorg Med Chem, 2009).
Each block holds one compound with its values, some of them ahead of it. Active and inactive are the calls of the source. The calls are words filed in the database; no cut-off is given here.

How the values were obtained:
[1] = tested on: HL-60; experiment: Cytotoxicity against human HL60 cells after 72 hrs by trypan blue assay; assay type: functional, cell-based; conditions: HL-60, 72 h
Procedure, shortened: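 HL-60 cells kept in RPMI 1640 with 15% heat-inactivated FCS plus antibiotics, 37 °C, 5% CO2. 4×10^4 cells/well seeded, 24 h, then a range of concentrations added to complete medium for 72 h. Cell number counted by trypan blue; IC50 is the concentration giving 50% fewer cells than control cultures.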

[2] = tested on: HeLa; experiment: Cytotoxicity against human HeLa cells after 72 hrs by trypan blue assay; assay type: functional, cell-based
Procedure, shortened: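 HeLa cells kept in Ham's F-12 with 10% heat-inactivated FCS plus antibiotics, 37 °C, 5% CO2. 4×10^4 cells/well seeded, 24 h, medium renewed, then a range of concentrations added for 72 h. Viability by trypan blue; IC50 is the concentration giving 50% fewer cells than control.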

[3] = tested on: Salmonidae; experiment: Binding affinity to Salmon testes DNA assessed as drug-DNA complex formation by linear flow dichroism method
Procedure, shortened: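 Salmon testes DNA at 1.6×10^-3 M in ETN buffer (10 mM Tris, 10 mM NaCl, 1 mM EDTA, pH 7). DNA concentration set from extinction coefficient 6600 M(p)-1 cm-1 at 260 nm. Linear dichroism spectra recorded at 25 °C at [drug]/[DNA] = 0.00 and 0.08.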

[4] = species on record: Rattus norvegicus; experiment: Effect on mitochondrial swelling in rat liver mitochondria assessed as complete collapse of electrical membrane potential at 50 uM; assay type: functional
[5] = species on record: Rattus norvegicus; experiment: Decrease in mitochondrial sulfydryl groups in rat liver mitochondria at 50 uM; assay type: functional; set-up: scale not given: the % may be the effect or the level left
Procedure, shortened: (§1)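 Rat liver mitochondria (1 mg protein/mL) at 20 °C in 250 mM sucrose, 10 mM Hepes pH 7.4, 5 mM succinate, 1.25 μM rotenone with 30 μM Ca2+ unless omitted. Agent 50 μM; DTE 2 mM where present. Protein thiol oxidation measured; mean ± SD of four independent experiments.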

[6] = species on record: Rattus norvegicus; experiment: Decrease in mitochondrial sulfydryl groups in rat liver mitochondria at 50 uM in presence of DTE; assay type: functional; procedure, shortened: as §1
[7] = species on record: Rattus norvegicus; experiment: Increase in hydrogen peroxide production in rat liver mitochondria assessed per mg of protein at 50 uM; assay type: functional
Procedure, shortened: (§2)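 Rat liver mitochondria, 1 mg protein/mL, 20 °C, standard succinate/rotenone medium pH 7.4 with 30 μM Ca2+ unless omitted. Agent 50 μM. H2O2 measured fluorometrically by the scopoletin method, expressed per mg protein; mean ± SD of four independent experiments.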

[8] = species on record: Rattus norvegicus; experiment: Increase in hydrogen peroxide production in rat liver mitochondria assessed per mg of protein at 50 uM in presence of CA2+; assay type: functional; procedure, shortened: as §2
[9] = species on record: Rattus norvegicus; experiment: Induction of cytochrome c release in rat liver mitochondria at 50 uM by Western blotting in presence of Ca2+; assay type: functional
Procedure, shortened: (§3)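 Rat liver mitochondria (1 mg protein/mL) incubated 15 min at 20 °C in standard medium with 30 μM Ca2+ unless omitted. Agent 50 μM, CsA 1 μM. Supernatant after 13,000 g, 10 min, 4 °C, concentrated and run on SDS-PAGE (15% for cyt c, 10% for AIF). Western blot with anti-cyt c and anti-AIF antibodies.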

[10] = species on record: Rattus norvegicus; experiment: Induction of apoptosis inducing factor release in rat liver mitochondria at 50 uM by Western blotting in presence of Ca2+; assay type: functional; procedure, shortened: as §3
[11] = species on record: Rattus norvegicus; experiment: Induction of cytochrome c release in rat liver mitochondria at 50 uM by Western blotting in presence of cyclosporin A; assay type: functional; procedure, shortened: as §3
[12] = species on record: Rattus norvegicus; experiment: Induction of apoptosis inducing factor release in rat liver mitochondria at 50 uM by Western blotting in presence of cyclosporin A; assay type: functional; procedure, shortened: as §3
[13] = tested on: HeLa; experiment: Induction of apoptosis in human HeLa cells assessed as early stage apoptotic cell count at 50 uM using Annexin-V-FITC PI stain by flow cytometry; assay type: functional
Procedure, shortened: (§4)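 Near-confluent HeLa cells exposed to 50 μM agent for 0, 24 or 48 h at 37 °C. About 5×10^5 cells in binding buffer (10 mM Hepes pH 7.5, 140 mM NaCl, 2.5 mM CaCl2) stained with 1 μg/ml Annexin V-FITC and 1 μg/ml PI, 10 min at room temperature in the dark. Flow cytometry; mean of three independent experiments.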

[14] = tested on: HeLa; experiment: Induction of apoptosis in human HeLa cells assessed as late stage apoptotic cell count at 50 uM using Annexin-V-FITC PI stain by flow cytometry; assay type: functional; procedure, shortened: as §4
[15] = tested on: HeLa; experiment: Induction of apoptosis in human HeLa cells assessed as non apoptotic cell count at 50 uM using Annexin-V-FITC PI stain by flow cytometry; assay type: functional; procedure, shortened: as §4
[16] = tested on: HeLa; experiment: Induction of apoptosis in human HeLa cells assessed as dead cell count at 50 uM using Annexin-V-FITC PI stain by flow cytometry; assay type: functional
[17] = tested on: HeLa; experiment: Induction of apoptosis in human HeLa cells assessed as early stage apoptotic cell count at 50 uM treated for 24 hrs before Annexin-V-FITC PI staining by flow cytometry; assay type: functional; procedure, shortened: as §4
[18] = tested on: HeLa; experiment: Induction of apoptosis in human HeLa cells assessed as late stage apoptotic cell count at 50 uM treated for 24 hrs before Annexin-V-FITC PI staining by flow cytometry; assay type: functional; procedure, shortened: as §4
[19] = tested on: HeLa; experiment: Induction of apoptosis in human HeLa cells assessed as non apoptotic cell count at 50 uM treated for 24 hrs before Annexin-V-FITC PI staining by flow cytometry; assay type: functional; procedure, shortened: as §4
[20] = tested on: HeLa; experiment: Induction of apoptosis in human HeLa cells assessed as dead cell count at 50 uM treated for 24 hrs before Annexin-V-FITC PI staining by flow cytometry; assay type: functional
[21] = tested on: HeLa; experiment: Induction of apoptosis in human HeLa cells assessed as early stage apoptotic cell count at 50 uM treated for 48 hrs before Annexin-V-FITC PI staining by flow cytometry; assay type: functional; procedure, shortened: as §4
[22] = tested on: HeLa; experiment: Induction of apoptosis in human HeLa cells assessed as late stage apoptotic cell count at 50 uM treated for 48 hrs before Annexin-V-FITC PI staining by flow cytometry; assay type: functional; procedure, shortened: as §4
[23] = tested on: HeLa; experiment: Induction of apoptosis in human HeLa cells assessed as non apoptotic cell count at 50 uM treated for 48 hrs before Annexin-V-FITC PI staining by flow cytometry; assay type: functional; procedure, shortened: as §4
[24] = tested on: HeLa; experiment: Induction of apoptosis in human HeLa cells assessed as dead cell count at 50 uM treated for 48 hrs before Annexin-V-FITC PI staining by flow cytometry; assay type: functional
[25] = tested on: HeLa; experiment: Cytotoxicity against human HeLa cells assessed as viable cells at 6 uM after 72 hrs by trypan blue assay in presence of cyclosporin A; assay type: functional; conditions: read-out: Activity
Procedure, shortened: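 HeLa cells seeded, after 24 h pretreated 30 min with 2 μM CsA. Medium renewed, 6 μM agent added, 72 h. Viable cells counted by trypan blue and expressed as percent of control culture cell number.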

[26] = species on record: Rattus norvegicus; experiment: Decrease in mitochondrial sulfydryl groups in rat liver mitochondria at 50 uM in presence of Ca2+; assay type: functional; procedure, shortened: as §1
[27] = species on record: Rattus norvegicus; experiment: Effect on mitochondrial swelling in rat liver mitochondria assessed as complete collapse of electrical membrane potential at 50 uM in presence of bongkrekic acid; assay type: functional
[28] = tested on: HeLa; experiment: Induction of DNA fragmentation in human HeLa cells at 100 uM after 24 hrs in presence of cyclosporin A; assay type: functional, cell-based
Procedure, shortened: (§5)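 HeLa cells (5×10^5) grown 24 h at 37 °C, optionally pretreated 30 min at 37 °C with 5 μM CsA. Medium renewed, agent added at 100 μM for 24 h. Extracted DNA in TE buffer run on 0.8% agarose gel in TBE, pH 8.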

[29] = tested on: HeLa; experiment: Induction of DNA fragmentation in human HeLa cells at 100 uM after 24 hrs; assay type: functional, cell-based; procedure, shortened: as §5
[30] = tested on: HeLa; experiment: Induction of mitochondrial membrane depolarization in human HeLa cells at 50 uM after 24 hrs by FL2 staining; assay type: functional
Procedure, shortened: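 Near-confluent HeLa cells given 50 μM agent in DMSO for 24 h at 37 °C; JC-1 added at […] final for the last 10 min. Positive control 20 μM H2O2 for 24 h. After cold PBS wash, flow cytometry with 488 nm excitation; monomers at 530 nm, aggregates (FL2) at 585/650 nm. At least 10,000 events; one of four experiments.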

[31] = species on record: Rattus norvegicus; experiment: Effect on mitochondrial swelling in rat liver mitochondria assessed as complete collapse of electrical membrane potential at 50 uM in presence of Ca2+; assay type: functional
[32] = species on record: Rattus norvegicus; experiment: Effect on mitochondrial swelling in rat liver mitochondria assessed as complete collapse of electrical membrane potential at 50 uM in presence of cyclosporin A; assay type: functional
[33] = species on record: Rattus norvegicus; experiment: Effect on mitochondrial swelling in rat liver mitochondria assessed as complete collapse of electrical membrane potential at 50 uM in presence of ADP; assay type: functional
[34] = species on record: Rattus norvegicus; experiment: Effect on mitochondrial swelling in rat liver mitochondria assessed as complete collapse of electrical membrane potential at 50 uM in presence of N-ethylmaleimide; assay type: functional

Structure (SMILES): COc1ccc2c(c1)SCc1cnc(-c3ccccc3)nc1-2
IC50 [1]: 7.15 µM

Activity [3]: inactive
Structure (SMILES): COc1ccc(-n2ncc3c2-c2ccc(OC)cc2SC3)cc1
IC50 [1]: 6.6 µM
IC50 [2]: 17.8 µM

Activity [3]: inactive
Structure (SMILES): COc1ccc2c(c1)SCc1cnn(-c3ccccc3)c1-2
IC50 [1]: 12.5 µM
IC50 [2]: 17.2 µM

Structure (SMILES): Clc1ccc2c(c1)SCc1cnn(-c3ccccc3)c1-2
IC50 [1]: > 20 µM
IC50 [2]: > 20 µM

Structure (SMILES): COc1ccc(-n2ncc3c2-c2ccc(Cl)cc2SC3)cc1
IC50 [1]: > 20 µM
IC50 [2]: > 20 µM

Structure (SMILES): COc1ccc2c(c1)SCc1cn[nH]c1-2
IC50 [1]: > 20 µM
IC50 [2]: > 20 µM

Structure (SMILES): Clc1ccc2c(c1)SCc1cn[nH]c1-2
IC50 [1]: > 20 µM
IC50 [2]: > 20 µM

Structure (SMILES): COc1ccc2c(c1)SCc1cn(-c3ccccc3)nc1-2
IC50 [1]: > 20 µM
IC50 [2]: > 20 µM

Structure (SMILES): COc1ccc2c(c1)SCc1cnn(-c3ccc(Cl)cc3)c1-2
Activity [4]: inactive
Activity [5]: 20%
Activity [6]: Active
Activity [7]: 0.25 nmol
Activity [8]: 0.55 nmol
Activity [9]: Active
Activity [10]: Active
Activity [11]: inactive
Activity [12]: inactive
Activity [13]: 4.8%
Activity [14]: 1.2%
Activity [15]: 93.4%
Activity [16]: 0.6%
Activity [17]: 19.7%
Activity [18]: 28.2%
Activity [19]: 46.7%
Activity [20]: 5.4%
Activity [21]: 8.5%
Activity [22]: 39%
Activity [23]: 40.9%
Activity [24]: 11.6%
viability at 6 µM [25]: 64%
Activity [26]: 2
Activity [27]: inactive
Activity [28]: inactive
Activity [29]: Active
Activity [30]: 39.4%
IC50 [1]: 3.8 µM
IC50 [2]: 6.7 µM
Activity [3]: inactive
Activity [31]: Active
Activity [32]: inactive
Activity [33]: inactive
Activity [34]: inactive

Structure (SMILES): COc1ccc(-n2cc3c(n2)-c2ccc(OC)cc2SC3)cc1
IC50 [1]: > 20 µM
IC50 [2]: > 20 µM

Structure (SMILES): COc1ccc2c(c1)SCc1cn(-c3ccc(Cl)cc3)nc1-2
IC50 [1]: > 20 µM
IC50 [2]: > 20 µM

Structure (SMILES): Clc1ccc(-n2ncc3c2-c2ccc(Cl)cc2SC3)cc1
IC50 [1]: > 20 µM
IC50 [2]: > 20 µM
